The values below come from ChEMBL document CHEMBL1148346, “Tiplaxtinin, a novel, orally efficacious inhibitor of plasminogen activator inhibitor-1: design, synthesis, and preclinical characterization” (J Med Chem, 2004).

The target in series [1] is Plasminogen activator inhibitor 1 (Homo sapiens, UniProt P05121). Briefly: Inhibition of human plasminogen activator inhibitor-1.
Series [2] is described as follows: Apparent half-life after single intravenous bolus of 1 mg/kg in rats. The settings on record: rat, in vivo. The arrangement: dose 1 mg/kg, route intravenous. In kind it is ADME, organism-based.
The nature of series [3]: Cmax after single intravenous bolus of 1 mg/kg in dogs. In kind it is ADME, organism-based, Canis lupus familiaris. Also noted: dose 1 mg/kg, route intravenous. The settings on record: dog, in vivo. Summed up: (§1)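 Male beagle dogs given a single iv bolus of 1 mg/kg. Plasma sampled, with apparent half-life, Cmax and AUC0-∞ derived.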
Series [4] can be described thus: AUC0-infinity after single intravenous bolus of 1 mg/kg in dogs. Format: ADME, organism-based, Canis lupus familiaris. Also noted: time infinity, dose 1 mg/kg, route intravenous. The settings on record: dog, plasma. In a few lines: as §1
Series [5] can be described thus: Cmax after oral dose of compound at 3 mg/kg in dogs. In kind it is ADME, organism-based, Canis lupus familiaris. The arrangement: dose 3 mg/kg, route oral. The settings on record: dog, in vivo. In a few lines: (§2)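 Male beagle dogs given a single oral dose of 3 mg/kg. Plasma sampled, with Cmax and half-life derived and relative bioavailability calculated.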
Series [6] can be described thus: Apparent half-life after single intravenous bolus of 1 mg/kg in dogs. Format: ADME, organism-based, Canis lupus familiaris. The arrangement: dose 1 mg/kg, route intravenous. The note with it: dog, in vivo. Summed up:
as §1

Series [7] can be described thus: Cmax after single intravenous bolus of 1 mg/kg in rats. Format: ADME, organism-based. Also noted: dose 1 mg/kg, route intravenous. The settings on record: rat, in vivo.
For series [8], the system named is Canis familiaris. Briefly: Oral efficacy in dog thrombosis model at 3 mg/kg expressed as spontaneous reperfusion. In kind it is functional, Canis lupus familiaris. In a few lines:
(§3)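 Anesthetized dogs dosed orally, then an electrolytic injury made in the coronary artery lumen. Occlusion was taken as zero flow, and flow, occlusion time and spontaneous reperfusion were monitored over 4 h. Three dogs per group, mean ± SEM.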

A short description of series [9]: AUC0-infinity after single intravenous bolus of 1 mg/kg in rats. The arrangement: time infinity, dose 1 mg/kg, route intravenous. The settings on record: rat, plasma. In kind it is ADME, organism-based.
Series [10] can be described thus: Half-life after repeated oral dose of compound at 1 mg/kg in rats. Format: ADME, organism-based. Also noted: dose 1 mg/kg, route oral. The note with it: rat, in vivo. In a few lines: (§4)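 Male SD rats given repeated oral doses of 1 mg/kg. Plasma concentrations measured, with Cmax, half-life and AUC0-24 derived.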
For series [11], the system named is Canis familiaris. Briefly: Oral efficacy in dog thrombosis model at 3 mg/kg expressed as coronary flow reduction.
Series [12] is described as follows: Half-life after oral dose of compound at 3 mg/kg in dogs. The settings on record: dog, in vivo. The arrangement: dose 3 mg/kg, route oral. Format: ADME, organism-based, Canis lupus familiaris. In a few lines: as §2
The test system of series [13] is Rattus norvegicus. The series is described as follows: Oral efficacy in rat thrombosis model at 1 mg/kg expressed as thrombus weight. Format: functional. Summed up: (§5)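 Anesthetized, instrumented rats dosed orally before chemical induction of an occlusive carotid artery thrombus. Time to occlusion, carotid flow, patency and thrombus weight compared with vehicle, four rats per group, mean ± SEM.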

The test system of series [14] is Rattus norvegicus. The series is described as follows: Oral efficacy in rat thrombosis model at 1 mg/kg expressed as arterial occlusion. Format: functional. Summed up: as §5
Series [15] can be described thus: AUC0-24 after repeated oral dose of compound at 1 mg/kg in rats. The settings on record: rat, plasma. In kind it is ADME, organism-based. Also noted: time < 24 hr, dose 1 mg/kg, route oral. Summed up:
as §4

The nature of series [16]: AUC after administration at 2000 mg/kg/day in rats. Format: ADME, organism-based. The settings on record: rat, plasma.
In series [17] the test system is Rattus norvegicus. The series is described as follows: Oral efficacy in rat thrombosis model at 1 mg/kg expressed as occlusion time. Format: functional. In a few lines: as §5
Series [18] can be described thus: Relative bioavailability after oral dose of compound at 3 mg/kg in dogs. Format: ADME, organism-based, Canis lupus familiaris. The note with it: dog, in vivo. In a few lines: as §2
Series [19] can be described thus: Cmax after repeated oral dose of compound at 1 mg/kg in rats. Format: ADME, organism-based. The arrangement: dose 1 mg/kg, route oral. The note with it: rat, in vivo. In a few lines: as §4
In series [20] the test system is Canis familiaris. The series is described as follows: Oral efficacy in dog thrombosis model at 3 mg/kg expressed as occlusion time. In kind it is functional, Canis lupus familiaris. In a few lines: as §3
Series [21] concerns Rattus norvegicus. The series is described as follows: Oral efficacy in rat thrombosis model at 1 mg/kg expressed as carotid flow reduction. In kind it is functional. In a few lines: as §5
For series [22], the system named is Canis familiaris. Briefly: Oral efficacy in dog thrombosis model at 3 mg/kg expressed as arterial occlusion. Format: functional, Canis lupus familiaris. Summed up: as §3
A short description of series [23]: AUC after administration at 100 mg/kg/day in dogs. In kind it is ADME, organism-based, Canis lupus familiaris. The settings on record: dog, plasma.

Structures are written as SMILES.

Sequence of Plasminogen activator inhibitor 1 (P05121 whole entry): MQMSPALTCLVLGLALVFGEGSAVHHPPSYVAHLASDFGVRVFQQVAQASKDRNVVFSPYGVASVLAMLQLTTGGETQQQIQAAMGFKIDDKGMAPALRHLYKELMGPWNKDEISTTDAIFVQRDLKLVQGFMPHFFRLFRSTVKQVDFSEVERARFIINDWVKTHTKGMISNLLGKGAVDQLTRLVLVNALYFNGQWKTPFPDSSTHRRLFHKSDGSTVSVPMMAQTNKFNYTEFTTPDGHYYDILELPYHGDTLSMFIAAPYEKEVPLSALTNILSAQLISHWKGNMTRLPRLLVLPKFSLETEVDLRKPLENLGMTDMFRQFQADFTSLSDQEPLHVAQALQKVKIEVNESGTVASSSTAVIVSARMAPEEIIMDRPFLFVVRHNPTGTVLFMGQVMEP

`CC(C)(C)c1ccc(Cn2cc(C(=O)C(=O)O)c3cc(-c4cccc(C(C)(C)C)c4)ccc32)cc1` showed a 50% inhibitory concentration (IC50) in series [1] of 10 µM.
The compound `O=C(O)c1ccc(-n2c(-c3ccccc3)cc3c2CCc2ccccc2-3)cc1O` returned an IC50 in series [1] of 13 µM.
In [1], `O=C(O)C(=O)c1cn(Cc2ccccc2)c2cc(-c3ccc(OC(F)(F)F)cc3)ccc12` showed a concentration for half-maximal inhibition (IC50) of 17 µM.
Consider `COc1cccc(-c2ccc3c(c2)c(C(=O)C(=O)O)cn3Cc2ccc(C(C)(C)C)cc2)c1`, for which it took 21 µM to reach half-maximal inhibition in series [1] (IC50).
As to `O=C(Nc1ccc(Cl)c(Cl)c1)c1ccc(CNc2cc([N+](=O)[O-])ccc2C(=O)O)cc1`, the IC50 in series [1] worked out at 13 µM.
`CC(C)(C)c1ccc(Cn2cc(C(=O)C(=O)O)c3cc(-c4ccc(OC(F)(F)F)cc4)ccc32)cc1` yielded a 50% inhibitory concentration (IC50) in series [1] of 16 µM.
The compound `O=C(O)C(=O)c1cn(Cc2ccccc2)c2cc(-c3ccccc3)ccc12` gave an IC50 in series [1] of 26 µM.
In series [1], `O=C(O)C(=O)c1cn(Cc2ccc(F)cc2)c2cc(-c3ccccc3)ccc12` had an IC50 of 35 µM.
The same measure, in the same setting: under `CC(C)(C)c1ccc(Cn2cc(C(=O)C(=O)O)c3ccc(-c4ccc(OC(F)(F)F)cc4)cc32)cc1` stands more than 50 µM; under `O=C(O)C(=O)c1cn(Cc2ccccc2)c2cccc(-c3ccc(OC(F)(F)F)cc3)c12`, more than 50 µM; under `CN(C)CCSc1ccc(/C=c2\[nH]c(=O)/c(=C/c3ccccc3)[nH]c2=O)s1`, 8 µM.
The same measure, in the same setting: the value for `Cc1cccc(-c2ccc3c(c2)c(C(=O)C(=O)O)cn3Cc2ccc(C(C)(C)C)cc2)c1` [ALEPLASININ] was 8.6 µM.
For the compound `O=C(O)C(=O)c1cn(Cc2ccccc2)c2ccc(-c3ccc(OC(F)(F)F)cc3)cc12` [TIPLASININ], the half-life in series [2] is 2.95 h; in series [6], 3.73 h; in series [10], 4.1 h; in [12], 5.42 h. Also, the maximum concentration (Cmax) in [3] was determined as 13400 ng/mL; in series [5], 2140 ng/mL; in series [7], 4950 ng/mL; in series [19] it was 230 ng/mL. Besides, the AUC(0-inf) in series [4] was 20.5 µg·h/mL; in [9] it was 2.45 µg·h/mL. In addition, the Spontaneous reperfusion in the series on Canis familiaris [8] is given as 100%. The Coronary flow reduction in the series with Canis familiaris [11] was 66%. The compound further gave a Thrombus weight with Rattus norvegicus [13] of 0.5 mg. Moreover, the Arterial occlusion in the series on Rattus norvegicus [14] was 25%; in the series on Canis familiaris [22], 100%. The AUC at 24 h in series [15] worked out at 0.96 µg·h/mL. The values for the AUC in series [16] and in series [23] were approximately 1510 µg·h/mL and approximately 613 µg·h/mL, respectively. Besides, the Occlusion time is 50.5 min in the series on Rattus norvegicus [17] and 71.6 min in the series with Canis familiaris [20]. In [18], the bioavailability turned out to be 32%. The same compound had a Carotid flow reduction in the series with Rattus norvegicus [21] of 47.3%.
